Results from article PMC5167571 (Molecular pharmaceutics, 2015).
Starred links: 1 amine or outer side, 2 acyl side, 3 side chain; linkers in the order of their positions; H or OH if unused. Non-standard residues stand in square brackets, D forms with d. Residues, ends and D or L forms follow the SMILES beside them. *: point of attachment. DOTA = O=C(O)CN1CCN(CC(=O)O)CCN(CC(=O)*)CCN(CC(=O)O)CC1; Acryloyl(3-(3-pyridyl),E) = O=C(/C=C/c1cccnc1)*; X1 = O=C(Cc1ccc(N[*:1])cc1)[*:2]; Aad = N[C@@H](CCCC(=O)O)C(=O)O; NH(2-Me-phenyl) = Cc1ccccc1N*; PEG4 = NCCOCCOCCOCCOCCC(=O)O; Ac6c = NC1(C(=O)O)CCCCC1; CO = O=C([*:1])[*:2]

Experiments:
[1] = Biodistribution of ^68Ga-DOTA-PEG4-LLP2A; type: in vivo, mouse; details: C57BL/6, mouse, iv, 5.55 MBq, total radioactivity
Outline: (§1)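 Mice bearing s.c. right-shoulder B16F10 tumors (10⁶ cells in PBS) received the ⁶⁸Ga tracer i.v. (5.55 MBq, 277 ng), n = 4 per group. They were sacrificed at 1 h. A blocking group received tracer premixed with 100 μg LLP2A-PEG₄. Tissues and tumor were weighed and γ-counted, and decay-corrected %ID/g was calculated against a standard. Data are mean ± SD.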

[2] = system: B16F10 tumor-bearing C57BL/6 mice; assay: Biodistribution of ^68Ga-DOTA-PEG4-LLP2A; type: in vivo, mouse; details: 360-fold excess of LLP2A-PEG4 (100 μg), 1 h
Outline: as §1

VLA-4 (integrin α4β1) = VLA-4 (integrin α4β1) (Mus musculus, UniProt P09055+Q00651); assay: Competitive binding assay with ^64Cu-NODAGA-PEG4-LLP2A in B16F10 melanoma cells; details: VLA-4, B16F10 cells; Ki of Ga conjugate vs Kd of Lu conjugate
Chain of VLA-4 (integrin α4β1) (Q00651 41-1039): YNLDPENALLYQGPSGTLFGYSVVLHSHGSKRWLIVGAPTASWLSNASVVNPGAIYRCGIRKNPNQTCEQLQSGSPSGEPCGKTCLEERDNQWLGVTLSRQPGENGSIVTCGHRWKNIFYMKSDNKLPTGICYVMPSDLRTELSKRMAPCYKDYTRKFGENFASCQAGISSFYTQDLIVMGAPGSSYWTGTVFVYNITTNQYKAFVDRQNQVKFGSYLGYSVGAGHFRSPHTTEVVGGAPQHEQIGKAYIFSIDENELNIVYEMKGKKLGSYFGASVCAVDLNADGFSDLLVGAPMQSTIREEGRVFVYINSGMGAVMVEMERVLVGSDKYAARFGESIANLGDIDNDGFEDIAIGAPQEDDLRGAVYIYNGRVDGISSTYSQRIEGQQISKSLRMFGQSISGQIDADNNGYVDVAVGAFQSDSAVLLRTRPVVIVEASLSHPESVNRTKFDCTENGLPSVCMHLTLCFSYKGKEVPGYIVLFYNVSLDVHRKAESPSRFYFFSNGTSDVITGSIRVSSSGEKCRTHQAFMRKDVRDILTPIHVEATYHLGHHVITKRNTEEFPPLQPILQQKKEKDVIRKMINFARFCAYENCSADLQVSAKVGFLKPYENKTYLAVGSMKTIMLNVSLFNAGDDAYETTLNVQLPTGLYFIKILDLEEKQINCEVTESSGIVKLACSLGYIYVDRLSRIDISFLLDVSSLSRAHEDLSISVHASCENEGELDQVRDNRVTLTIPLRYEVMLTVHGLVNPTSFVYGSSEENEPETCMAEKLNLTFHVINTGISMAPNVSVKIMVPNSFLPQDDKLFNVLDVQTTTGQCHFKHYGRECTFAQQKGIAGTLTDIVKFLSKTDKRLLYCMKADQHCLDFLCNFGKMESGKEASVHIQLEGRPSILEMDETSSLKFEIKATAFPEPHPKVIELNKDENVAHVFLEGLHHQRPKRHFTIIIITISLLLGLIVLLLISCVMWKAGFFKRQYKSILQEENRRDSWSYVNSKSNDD
Chain of VLA-4 (integrin α4β1) (P09055 21-798): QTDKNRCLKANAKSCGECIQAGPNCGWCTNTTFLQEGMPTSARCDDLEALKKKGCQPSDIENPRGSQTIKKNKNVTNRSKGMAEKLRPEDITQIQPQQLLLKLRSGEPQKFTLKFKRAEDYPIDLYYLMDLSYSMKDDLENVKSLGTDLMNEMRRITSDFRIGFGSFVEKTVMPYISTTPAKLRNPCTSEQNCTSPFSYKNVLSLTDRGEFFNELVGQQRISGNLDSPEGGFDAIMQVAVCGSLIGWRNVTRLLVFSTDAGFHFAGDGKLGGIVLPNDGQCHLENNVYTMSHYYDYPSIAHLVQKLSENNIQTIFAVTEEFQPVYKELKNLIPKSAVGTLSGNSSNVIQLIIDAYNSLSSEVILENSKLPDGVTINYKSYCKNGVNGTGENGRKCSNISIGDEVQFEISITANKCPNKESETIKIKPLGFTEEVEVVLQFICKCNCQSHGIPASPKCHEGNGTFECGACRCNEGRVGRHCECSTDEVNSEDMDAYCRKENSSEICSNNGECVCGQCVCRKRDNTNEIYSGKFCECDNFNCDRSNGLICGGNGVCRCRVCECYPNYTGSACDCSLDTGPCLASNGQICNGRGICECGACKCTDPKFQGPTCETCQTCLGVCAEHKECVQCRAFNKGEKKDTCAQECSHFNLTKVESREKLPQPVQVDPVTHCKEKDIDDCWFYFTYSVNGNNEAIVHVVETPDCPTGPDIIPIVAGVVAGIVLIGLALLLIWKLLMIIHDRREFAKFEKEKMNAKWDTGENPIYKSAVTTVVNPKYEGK
Outline: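 Both assays used B16F10 cells (10⁵/well, seeded 24 h earlier) in HBSS/0.1% BSA/1 mM Mn²⁺ on ice. […] Kd: ¹⁷⁷Lu conjugate (0.2–40 nM), 2 h, n = 3, with nonspecific binding from a 15 μg LLP2A-PEG₄ block. Cell-bound counts were normalized to BCA protein and fitted for Kd and Ki.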

B16F10 cells = assay: Internalization assay; type: cell-based, mouse; details: 37 °C; for Internalized agent: 12 ng/well, n = 3
[3] = Biodistribution of ^177Lu-DOTA-PEG4-LLP2A; type: in vivo, mouse; details: C57BL/6, mouse, iv, 3.6 MBq, total radioactivity
Outline: (§2)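 B16F10 cells (10⁶ in PBS) were implanted s.c. in the right shoulder of 6–8-week-old C57BL/6 mice. ¹⁷⁷Lu conjugate (3.6 MBq, 90 ng) was given i.v., n = 5 per group. Animals were killed at 4, 24, 48, 72 and 96 h. Blood, organs, muscle, bone and tumor were weighed and γ-counted. Values are decay-corrected %ID/g against an injected-dose standard, shown as tumor/blood and tumor/muscle ratios, mean ± SD.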

[4] = system: B16F10 tumor-bearing C57BL/6 mice; assay: Biodistribution of ^177Lu-DOTA-PEG4-LLP2A; type: in vivo, mouse; details: 4 h postinjection, i.v.
Outline: as §2

Cc1ccccc1NC(=O)Nc1ccc(CC(=O)N[C@@H](CCCCNC(=O)/C=C/c2cccnc2)C(=O)N[C@@H](CCCC(=O)O)C(=O)NC2(C(=O)NCCOCCOCCOCCOCCC(=O)N[C@@H](CCCCNC(=O)CN3CCN(CC(=O)O)CCN(CC(=O)O)CCN(CC(=O)O)CC3)C(N)=O)CCCCC2)cc1 [^68Ga-DOTA-PEG4-LLP2A, metal not drawn] ({NH(2-Me-phenyl)-CO}-[X1]K(Acryloyl(3-(3-pyridyl),E))[Aad][Ac6c][PEG4]K(DOTA)-NH2; N-terminus and C-terminus assumed)
tissue uptake at 1 h ([1]; bone marrow): 3.2 ± 0.7 %ID/g
tissue uptake at 1 h ([1]; kidneys): 3.7 ± 0.9 %ID/g
tissue uptake at 1 h ([1]; liver): 1.9 ± 0.4 %ID/g
tissue uptake at 1 h ([1]; spleen): 5.4 ± 1.7 %ID/g
tissue uptake at 1 h ([1]; thymus): 4.6 ± 0.5 %ID/g
tissue uptake at 1 h ([1]; tumor): 9.1 ± 0.9 %ID/g
tissue to tissue ratio at 1 h ([1]; tumor/blood): 5.8 ± 1.5
tissue to tissue ratio at 1 h ([1]; tumor/muscle): 9.7 ± 1.5
uptake in blocking study [2]: reduction of uptake
fold higher affinity than the ^177Lu-labeled conjugate (VLA-4 (integrin α4β1)): 3 fold

Cc1ccccc1NC(=O)Nc1ccc(CC(=O)N[C@@H](CCCCNC(=O)/C=C/c2cccnc2)C(=O)N[C@@H](CCCC(=O)O)C(=O)NC2(C(=O)NCCOCCOCCOCCOCCC(=O)N[C@@H](CCCCNC(=O)CN3CCN(CC(=O)O)CCN(CC(=O)O)CCN(CC(=O)O)CC3)C(N)=O)CCCCC2)cc1 [^177Lu-DOTA-PEG4-LLP2A, metal not drawn] ({NH(2-Me-phenyl)-CO}-[X1]K(Acryloyl(3-(3-pyridyl),E))[Aad][Ac6c][PEG4]K(DOTA)-NH2; N-terminus and C-terminus assumed)
Internalized agent (B16F10 cells; 30 min (maximum uptake)): 341 ± 110 fmol/mg
Internalized agent (B16F10 cells; 2 h): 343 ± 53 fmol/mg
Internalized agent (B16F10 cells; 4 h): 303 ± 41 fmol/mg
time to internalization post addition (B16F10 cells; internalized rapidly): < 15 min
tissue uptake at 4 h ([3]; bone (likely bone marrow)): 10.1 ± 3.5 %ID/g
tissue uptake at 24 h ([3]; bone): 4.1 ± 0.4 %ID/g
tissue uptake at 48 h ([3]; bone): 2.7 ± 0.6 %ID/g
tissue uptake at 72 h ([3]; bone): 2.2 ± 0.5 %ID/g
tissue uptake at 96 h ([3]; bone): 1.6 ± 0.6 %ID/g
tissue uptake at 24 h ([3]; kidney): 2.4 ± 0.3 %ID/g
tissue uptake at 4 h ([3]; kidneys): 6.5 ± 1.5 %ID/g
tissue uptake at 4 h ([3]; liver): 2.8 ± 0.4 %ID/g
tissue uptake at 24 h ([3]; liver): 1 ± 0.1 %ID/g
tissue uptake at 4 h ([3]; lungs): 5.9 ± 0.8 %ID/g
tissue uptake at 4 h ([3]; spleen): 27.1 ± 3.1 %ID/g
tissue uptake at 24 h ([3]; spleen): 10.1 ± 4.1 %ID/g
tissue uptake at 48 h ([3]; spleen): 7.4 ± 1.4 %ID/g
tissue uptake at 72 h ([3]; spleen): 4.7 ± 1.5 %ID/g
tissue uptake at 96 h ([3]; spleen): 3.7 ± 1.1 %ID/g
tissue uptake at 4 h ([3]; thymus): 9.7 ± 1.7 %ID/g
tissue uptake at 24 h ([3]; thymus): 5.6 ± 0.9 %ID/g
tissue uptake at 48 h ([3]; thymus): 4.1 ± 0.2 %ID/g
tissue uptake at 72 h ([3]; thymus): 2.7 ± 0.5 %ID/g
tissue uptake at 96 h ([3]; thymus): 1.7 ± 0.2 %ID/g
tissue uptake at 4 h ([3]; tumor): 31.5 ± 7.8 %ID/g
tissue uptake at 24 h ([3]; tumor): 5.4 ± 1.5 %ID/g
tissue uptake at 48 h ([3]; tumor): 1.7 ± 0.4 %ID/g
tissue uptake at 72 h ([3]; tumor): 0.9 ± 0.4 %ID/g
tissue uptake at 96 h ([3]; tumor): 0.4 ± 0.07 %ID/g
tissue to tissue ratio at 4 h ([3]; tumor/blood): 36 ± 10
tissue to tissue ratio at 24 h ([3]; tumor/blood): 186 ± 26
tissue to tissue ratio at 48 h ([3]; tumor/blood): 61 ± 13
tissue to tissue ratio at 72 h ([3]; tumor/blood): 35 ± 37
tissue to tissue ratio at 96 h ([3]; tumor/blood): 25 ± 16
tissue to tissue ratio at 4 h ([3]; tumor/muscle): 21 ± 7
tissue to tissue ratio at 24 h ([3]; tumor/muscle): 18 ± 3
tissue to tissue ratio at 48 h ([3]; tumor/muscle): 9 ± 1
tissue to tissue ratio at 72 h ([3]; tumor/muscle): 6 ± 3
tissue to tissue ratio at 96 h ([3]; tumor/muscle): 3 ± 0.4
tumor uptake ([4]; 3.6 MBq, 90 ng, n = 5, mean ± SD): 31.3 ± 7.8 % ID/g
uptake in the muscle, heart, and blood ([4]; n = 5): minimal uptake
